Results collected from several papers.
Each line is one published result; the experiments were not run side by side. Values after ≈ are worked out from the molar mass of the structure shown.
Organism: Enterococcus faecalis

| SMILES | test | system | setting | quantity | value |
| --- | --- | --- | --- | --- | --- |
| O=C(O)CN(CCN(CC(=O)O)CC(=O)O)CC(=O)O | microbial killing | OG1RF |  | MBC | 500 µM (≈ 146 µg/mL) |
| Cc1cc(C)n(C(=O)c2ccc(-n3c(C)ccc3C)cc2)n1 | microbial growth, broth dilution | ATCC14506 | 18 h | MIC | 125 µg/mL (≈ 426 µM) |
| CC1(C)S[C@@H]2[C@H](NC(=O)[C@H](N)c3ccccc3)C(=O)N2[C@H]1C(=O)O | microbial growth, agar dilution | ATCC29212 | 26.93 µM | inhibition | 100% |
| CCn1cc(C(=O)O)c(=O)c2cc(F)c(N3CCNCC3)cc21 | microbial killing, broth dilution | NCTC12697 |  | MBC | 4 µM (≈ 1.28 µg/mL) |
| COc1cccc(-c2nc3ccc(C)cc3[nH]2)c1 | microbial growth, broth dilution | ATCC29212 |  | MIC | 128 µg/mL (≈ 537 µM) |
| c1ccc(CN(CCN(Cc2ccccn2)Cc2ccccn2)Cc2ccccn2)nc1 | microbial killing | OG1RF |  | MBC | > 2000 µM |
| Clc1ccc(-c2nc3ccccc3[nH]2)c(Cl)c1 | microbial growth, broth dilution | ATCC29212 |  | MIC | 64 µg/mL (≈ 243 µM) |
| Cc1ccc(C)n1-c1ccc(-c2nnc(-c3c(Cl)cccc3Cl)[nH]2)cc1 | microbial growth, broth dilution | ATCC14506 | 18 h | MIC | 8 µg/mL (≈ 20.9 µM) |
| CN[C@H](CC(C)C)C(=O)N[C@H]1C(=O)N[C@@H](CC(N)=O)C(=O)N[C@H]2C(=O)N[C@H]3C(=O)N[C@H](C(=O)N[C@H](C(=O)O)c4cc(O)cc(O)c4-c4cc3ccc4O)[C@H](O)c3ccc(c(Cl)c3)Oc3cc2cc(c3O[C@@H]2O[C@H](CO)[C@@H](O)[C@H](O)[C@H]2O[C@H]2C[C@](C)(N)[C@H](O)[C@H](C)O2)Oc2ccc(cc2Cl)[C@H]1O | microbial killing, broth dilution | NCTC12697 |  | MBC | 16 µM (≈ 23.2 µg/mL) |
| CSc1ccc(-c2nc3ccc(C)cc3n2Cc2ccccc2)cc1 | microbial growth, broth dilution | ATCC29212 |  | MIC | 128 µg/mL (≈ 372 µM) |
| CC1(C)S[C@@H]2[C@H](NC(=O)[C@H](N)c3ccccc3)C(=O)N2[C@H]1C(=O)O | microbial growth, broth dilution | ATCC29212 |  | MIC | 1 µg/mL (≈ 2.86 µM) |
